In PubChem BioAssay AID504382 (The Scripps Research Institute Molecular Screening Center, 2011):
About 460 (18%) of roughly 2,500 compounds were called active. A selection follows. Values without a mark were called inactive.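 The calls were made as follows: active = mean activation above a cutoff of low control average plus 3 SD from the earlier screen (cut at about 12% in these data); inactive = the rest.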

Assay: compound fluorescence interference without thin filaments, confirmation, artefact control for cardiac RTF calcium sensitizer project, biochemical (AID 504382)
Details: IANBD fluorescence interference counterscreen, buffer, EC20 Ca2+; at 7.2 µM; active compounds read high; scaled: EC20 calcium 0, EC100 calcium 100
Outline: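 Also added: EC20 calcium, 0.472 mM; dosing: single nominal 7.2 µM compound dose, 0.7% DMSO final; timing: 15 min, 25 °C; detection: fluorescence intensity, excitation 480 nm, emission 540 nm; replicates: each compound tested in triplicate wells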

Row | SMILES | fluorescence artifact activation
1 | Cc1ccc[n+](-c2nc([O-])sc2C=O)c1 | 9.59%
2 | N#C/C(=C(/O)COC(=O)COc1ccc(Cl)cc1)c1nc2ccccc2[nH]1 | 0%
3 | COC(=O)c1ccc(S(=O)(=O)N(CCO)Cc2ccccc2)n1C | -0.01%
4 | O=C(NC(=S)NCCN1CCOCC1)c1ccc(F)cc1 | 21.2% (active)
5 | CCOc1ccc(CCNC(=O)C2CCCN(S(=O)(=O)N3CCOCC3)C2)cc1OCC (centres undefined) | -0.05%
6 | COc1cccc(CC(NC(C)=O)C(=O)NC2CCN(c3nc(C)cc(C)c3C#N)CC2)c1OC (centres undefined) | 6.12%
7 | CC(C)NC(=O)C1CCCN(c2nnc(-n3cccc3)s2)C1 (centres undefined) | 316% (active)
8 | O=C(Cc1ccccc1)Nc1cccc(-c2nc3ncccc3o2)c1 | 0.02%
9 | CCOc1ccccc1C=NNC(=O)CCCCC(=O)NN=Cc1ccccc1OCC | 0.77%
10 | N#C/C(=C(/O)COC(=O)c1ccccc1O)c1nc2ccccc2s1 | 0.47%
11 | C=CCOc1ccc(C2OC34CCCCC3C(C#N)(C#N)C2(C#N)C(=N)O4)cc1 (centres undefined) | 0.84%
12 | NC(=O)c1c(NC(=O)c2ccccc2)sc2c1CCN(Cc1ccccc1)C2 | 37.1% (active)
13 | O=C1/C(=C/c2cccnc2)SC(=S)N1N1CCOCC1 | 0.1%
14 | O=C(CS(=O)(=O)c1cn(Cc2ccc(F)cc2)c2ccccc12)N1CCOCC1 | -0.02%
15 | CCOC(=O)c1sc(N)c(C#N)c1COC(=O)CNC(=O)c1ccccc1 | -0.01%
16 | Nc1ccc2nc(-c3ccccc3)cnc2c1 | 26.1% (active)
17 | COc1ccc(N2C(=O)[C@@H]3[C@H](C2=O)[C@H](C(C)=O)N2c4ccccc4C=C[C@@H]32)cc1 | 0.08%
18 | COc1ccc(C2c3ccc(O)cc3Oc3ncn(Cc4ccccc4)c(=N)c32)cc1OC (centres undefined) | 0.06%
19 | COc1ccc(CC(=O)NCc2csc(-c3cccs3)n2)cc1OC | 0.03%
20 | Cc1cc(/C=C2\SC(=S)N(Cc3ccco3)C2=O)c(C)n1-c1cccnc1 | 10.8%
21 | CN1CCN(C(=O)c2cc3ccccc3[nH]2)CC1 | -0.01%
22 | CCCCCCNC(=O)C(C#N)c1nc2ccccc2nc1N1CCCC1 (centres undefined) | 0.17%
23 | Cc1ccc(S(=O)(=O)Nc2ccccc2N(C)S(=O)(=O)c2ccc(C)cc2)cc1 | 2.27%
24 | O=C(Nc1nccs1)C1CCN(S(=O)(=O)c2ccccc2)CC1 | 461% (active)
